From PubChem
This is a sample that favours compounds with a hit; in the whole collection about 2.8% have one here.
CAL PDZ FP-1 = inhibitors of human CAL PDZ peptide binding; purified CAL PDZ, TMR-peptide fluorescence polarization, 1 h; 300,000 tested, 0.92% active; inhibition, % at 24.9 µM; AID 602252; Q9HD26;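 active = mean inhibition of at least 30% with at least half of replicates also reaching 30%; inconclusive = no clear call, values can overlap the other calls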;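 note: 0% = DMSO neutral control and 100% = excess unlabeled competitor peptide PRC23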
SR-BI HDL uptake = inhibitors of mouse SR-BI mediated HDL lipid uptake; inhibition, % at 12.5 µM; 320,000 tested, 0.96% active; ldlA[mSR-BI] CHO cells, DiI-HDL uptake fluorescence, 3 h; AID 488896; Q61009;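 active = mean replicate inhibition of at least 70% and a set share of replicates each scoring 70 or more; inconclusive = meets just one of the two criteria; inactive = fails both criteria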;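 note: 0% = median of neutral control wells and 100% = median of positive control wells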
CAL PDZ FP-2 = human CAL PDZ-peptide interaction inhibition; Q9HD26; purified CAL PDZ, TMR-peptide fluorescence polarization, 1 h; inhibition, % at 20 µM; 330,000 tested, 0.02% active;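 active = highest replicate inhibition of at least 40%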;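 note: plate controls were DMSO neutral control wells for no effect and unlabeled competitor peptide control wells for full effect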
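Read-out basis: mP drop reported as inhibition | Assay system: Tagged CAL PDZ protein CerCALP, purified | Benchmarks: Unlabelled peptide for full inhibition, DMSO wells as neutral | Schedule: 1 h incubation at room temperature before polarization reading | Buffer or medium: Sodium phosphate/NaCl buffer pH 7.4 with TCEP, IgG, Thesit | Doses: Single point, 20 µM | Measured by: Fluorescence polarization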
dFosB act = mouse delta FosB homodimer activation; purified delta FosB, TAMRA-CDK5 oligo fluorescence polarization; percent of positive-control signal above neutral wells; activation, % at 25 µM; AID 493131; 340,000 tested, 0.99% active;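 active = mean activation above about 17%, with every replicate also reaching it, limit read from the data, passing the limit was not always enough; inconclusive = only one of the two conditions met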
Target sequence (P13346 whole entry, looked up): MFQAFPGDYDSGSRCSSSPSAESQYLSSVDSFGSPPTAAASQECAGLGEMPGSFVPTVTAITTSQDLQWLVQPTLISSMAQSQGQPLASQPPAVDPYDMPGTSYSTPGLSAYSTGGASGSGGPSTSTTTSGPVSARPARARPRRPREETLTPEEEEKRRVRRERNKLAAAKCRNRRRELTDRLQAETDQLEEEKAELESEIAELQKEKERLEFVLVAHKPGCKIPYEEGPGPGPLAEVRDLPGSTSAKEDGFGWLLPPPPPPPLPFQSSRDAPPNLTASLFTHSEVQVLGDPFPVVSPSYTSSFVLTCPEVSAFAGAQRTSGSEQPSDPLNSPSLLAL
SR-BI uptake up = SR-BI HDL lipid transfer activation. CHO ldlA[mSR-BI] cells, DiI-HDL uptake fluorescence, 3 h; 100 = double the neutral-control signal. 320,000 tested, 0.096% active. activation, % at 12.5 µM;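 active = mean replicate activation of at least 60% and every replicate at or above 60%; inconclusive = mean or all-replicate condition met, but not both; inactive = mean below 60% and not all replicates reaching 60%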;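 note: 0% = median plate neutral-control signal and 100% = twice that signal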
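system = CHO ldlA[mSR-BI] cells, LDL receptor-null, SR-BI overexpressing | medium = Ham's F12 with 0.5% BSA, HEPES 25 mM, pH 7.4 | probe or stimulus = DiI-HDL 10 µg/mL | compound dosing = single-point compound dose | incubation = compound exposure 3 h, 37 °C | technique = DiI fluorescence, bottom read | read-out = cell-associated DiI fluorescence as measure of HDL uptake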
* hit, by the source's call.

Results for COC(=O)c1ccc(NC(=O)c2ccc(NC(=O)c3ccco3)cc2)cc1 ?
CAL PDZ FP-1: -4; SR-BI HDL uptake: 22; CAL PDZ FP-2: -2; dFosB act: 122*; SR-BI uptake up: -22

What do the screens show for `CCOc1ccc(OCC)c(NC(=O)Nc2ccc3c(c2)N(C)C(=O)CS3)c1`?
CAL PDZ FP-1: -9; SR-BI HDL uptake: 88*; CAL PDZ FP-2: -1; dFosB act: -12; SR-BI uptake up: -88

How did CCCc1ccc(C(=O)/C=C/N(C)C)cc1 do in these assays?
CAL PDZ FP-1: 53*; SR-BI HDL uptake: -5; CAL PDZ FP-2: -4; dFosB act: -8; SR-BI uptake up: 5

How did CN1CCN(C(=O)CC2C(=O)NCCN2Cc2ccc(-c3ccccc3)cc2)CC1 (centres undefined) do in these assays?
CAL PDZ FP-1: 71*; SR-BI HDL uptake: -22; CAL PDZ FP-2: -1; dFosB act: -5; SR-BI uptake up: 22

How did CCOc1ccc(NC(=O)CN(C)C(=O)c2ccc3nc(CC)c(CC)nc3c2)cc1OCC do in these assays?
CAL PDZ FP-1: 39*; SR-BI HDL uptake: 66; CAL PDZ FP-2: 0; dFosB act: -3; SR-BI uptake up: -66

What do the screens show for `O=C(Nc1ccc(N2CCCC2)cc1)c1cccc(Cl)c1Cl`?
CAL PDZ FP-1: 4; SR-BI HDL uptake: 79*; CAL PDZ FP-2: -1; dFosB act: 1; SR-BI uptake up: -79

Results for COc1ccc(-c2cc(C(F)(F)F)n3nc(C(=O)N4CCCCC4)cc3n2)cc1 ?
CAL PDZ FP-1: -5; SR-BI HDL uptake: 70; CAL PDZ FP-2: -1; dFosB act: -10; SR-BI uptake up: -70

What do the screens show for `C#CCOCCOCCOCCNc1nc(N2CCN(C(=O)C(Cc3cc4ccccc4[nH]3)n3cc(C(N)C(C)CC)nn3)CC2)nc(N2CCN(C(=O)C(Cc3cc4ccccc4[nH]3)n3cc(C(N)C(C)CC)nn3)CC2)n1` (centres undefined)?
CAL PDZ FP-1: 7; SR-BI HDL uptake: -67; CAL PDZ FP-2: 0; dFosB act: inconclusive; SR-BI uptake up: 67*

How did CC(C)C(=O)Nc1ccc(C(=O)N/N=C/c2cc(Br)cc(Br)c2O)cc1 do in these assays?
CAL PDZ FP-1: -1; SR-BI HDL uptake: 146*; CAL PDZ FP-2: -2; dFosB act: 13; SR-BI uptake up: -147

What do the screens show for `COc1cccc(/C=N/NC(=S)NC2CC3CC2C2C=CCC32)c1O` (centres undefined)?
SR-BI HDL uptake: 51; CAL PDZ FP-2: 0; dFosB act: 0; SR-BI uptake up: -51

Results for CCc1ccc(NC(=O)CS(=O)CC(=O)Nc2ccc(N3CCOCC3)cc2)cc1 (centres undefined) ?
CAL PDZ FP-1: 3; SR-BI HDL uptake: 9; CAL PDZ FP-2: 0; dFosB act: 7; SR-BI uptake up: -9

What do the screens show for `CCN(CC)CCn1c2ccccc2c2nc3ccccc3nc21`?
CAL PDZ FP-1: -2; SR-BI HDL uptake: 7; CAL PDZ FP-2: 0; dFosB act: -33; SR-BI uptake up: -7

How did O=S(=O)(NC1CC1)c1ccc(Cl)cc1F do in these assays?
CAL PDZ FP-2: -1; dFosB act: -1

Results for C[C@@H]1CN([C@H](C)CO)C(=O)c2cc(NC(=O)c3ccncc3)ccc2O[C@@H]1CN(C)C(=O)Nc1ccccc1 ?
CAL PDZ FP-1: -2; SR-BI HDL uptake: 17; CAL PDZ FP-2: 0; dFosB act: -2; SR-BI uptake up: -17

Results for CCCN1CCN(CCCNC(=O)CN2C(=O)C(CC)Oc3ccccc32)CC1 (centres undefined) ?
CAL PDZ FP-1: -1; SR-BI HDL uptake: -8; CAL PDZ FP-2: -3; dFosB act: -9; SR-BI uptake up: 8

What do the screens show for `CCN(CC)C(=O)/C(=C/c1ccc2c(c1)OCO2)NC(=O)c1ccc(Br)cc1`?
CAL PDZ FP-1: -2; SR-BI HDL uptake: 75*; CAL PDZ FP-2: -3; dFosB act: -8; SR-BI uptake up: -75

Results for COc1ccc(C2=Nn3c(nnc3-c3ccncc3)SC2)cc1OC ?
SR-BI HDL uptake: 20; CAL PDZ FP-2: -2; dFosB act: 88*; SR-BI uptake up: -20

What do the screens show for `Cc1nc(Cl)sc1C(=O)Nc1cccc(Cl)c1`?
CAL PDZ FP-1: -12; SR-BI HDL uptake: 20; dFosB act: 4; SR-BI uptake up: -20

What do the screens show for `O=S(=O)(c1ccccc1)N1CCN=C1SCc1ccc(Cl)c(Cl)c1`?
CAL PDZ FP-1: -4; SR-BI HDL uptake: 11; CAL PDZ FP-2: -1; dFosB act: -5; SR-BI uptake up: -11
